Assay results reported in ChEMBL document CHEMBL1135105, “Design, synthesis and biochemical evaluation of AC ring mimics as novel inhibitors of the enzyme estrone sulfatase (ES)” (Bioorg Med Chem Lett, 2002).

How the values were obtained:
[1] = Partition coefficient (logP); assay type: physicochemical; conditions: octanol/water
Steryl-sulfatase = target: T1, Steryl-sulfatase (Homo sapiens, UniProt P08842); experiment: Compound was evaluated for its inhibitory activity against estrone sulfatase enzyme
T1 sequence (P08842 whole entry): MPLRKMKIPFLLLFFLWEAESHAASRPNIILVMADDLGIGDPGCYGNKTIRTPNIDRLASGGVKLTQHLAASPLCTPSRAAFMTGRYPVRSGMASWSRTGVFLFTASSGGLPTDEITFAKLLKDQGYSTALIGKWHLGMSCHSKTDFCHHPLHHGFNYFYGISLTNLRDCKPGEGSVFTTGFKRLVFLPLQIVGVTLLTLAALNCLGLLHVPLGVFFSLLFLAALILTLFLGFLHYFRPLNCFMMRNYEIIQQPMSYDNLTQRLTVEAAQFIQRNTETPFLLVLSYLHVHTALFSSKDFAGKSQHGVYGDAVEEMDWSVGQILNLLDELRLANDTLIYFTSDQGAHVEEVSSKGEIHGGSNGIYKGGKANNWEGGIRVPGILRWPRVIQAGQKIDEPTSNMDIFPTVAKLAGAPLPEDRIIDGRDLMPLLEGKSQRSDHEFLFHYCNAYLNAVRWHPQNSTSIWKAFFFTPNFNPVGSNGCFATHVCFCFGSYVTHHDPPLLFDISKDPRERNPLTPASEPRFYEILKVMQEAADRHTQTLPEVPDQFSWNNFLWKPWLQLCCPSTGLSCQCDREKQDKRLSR
In short: (§1)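 They are added to tubes holding [3H]estrone sulfate (300,000 dpm) and inhibitor, which was dried from ethanol under nitrogen. Incubation runs 20 min at 37 °C and is quenched with toluene. Radioactivity in the toluene extract is counted. Triplicates are run alongside no-inhibitor controls and boiled-microsome blanks.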

[2] = target: T2, Steryl-sulfatase (Homo sapiens) (UniProt P08842); experiment: Compound was evaluated for its percent inhibition against the estrone sulfatase enzyme at a concentration of 5 uM
T2 sequence (whole entry): T1 sequence (P08842 whole entry)
In short: as §1, with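 “Placental microsomes, diluted to 115 µg/mL in 0.05 M Tris-HCl pH 7.2, are pre-warmed 5 min at 37 °C. They” for “They”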

[3] = target: T2, Steryl-sulfatase (Homo sapiens); conditions: 10 uM

Compound	logP [1]	IC50 (Steryl-sulfatase) [uM tube-1]	inhibition [2] [%]	inhibition [3] [%]
CCCOC(=O)c1ccc(-c2ccc(OS(N)(=O)=O)cc2)cc1	3.99	3.5	60.5	–
CCOC(=O)c1ccc(-c2ccc(OS(N)(=O)=O)cc2)cc1	3.52	4.2	53.4	–
NS(=O)(=O)Oc1ccc2c3c(c(=O)oc2c1)CCCCC3 [IROSUSTAT]	2.65	–	86.8	–
N#Cc1ccc(-c2ccc(OS(N)(=O)=O)cc2)cc1	3.48	6.7	44.2	–
C[C@]12CC[C@@H]3c4ccc(OS(N)(=O)=O)cc4CCC3[C@@H]1CCC2=O (single isomer, unassigned) [EMATE]	3.87	0.1	–	–
NS(=O)(=O)Oc1ccc(-c2ccccc2)cc1	3.45	76.1	5.5	–
Cc1cc(=O)oc2cc(OS(N)(=O)=O)ccc12	1.7	10	–	47.6
CCCCOC(=O)c1ccc(-c2ccc(OS(N)(=O)=O)cc2)cc1	4.38	5.8	48.4	–
COC(=O)c1ccc(-c2ccc(OS(N)(=O)=O)cc2)cc1	3.18	5.2	44.2	–
